The text below walks through data of ChEMBL document CHEMBL4765240, “Design, Synthesis, and Immunological Evaluation of a Multicomponent Construct Based on a Glycotripeptoid Core Comprising B and T Cell Epitopes and a Toll-like Receptor 7 Agonist That Elicits Potent Immune Responses” (J Med Chem, 2018).

Calls of active or inactive are those of the source. The rule behind the calls is not given here. Numbered stars: 1 amine (or outer) side, 2 acyl side, 3 side chain; on linkers, the order of the positions; unused ones are H or OH. Square brackets hold non-standard residues; d marks the D form. Peptide text beside a SMILES is read from it. * marks the point of attachment. X4 = O=C(CCN(CCCO[C@H]1O[C@H](CO)[C@@H](O)[C@H](O)[C@@H]1O)[*:1])[*:2]; X3 = COCCOc1nc(N)c2[nH]c(=O)n(Cc3ccc(C(=O)*)cc3)c2n1; X2 = O=C(CCCCCn1cc(CN[*:1])nn1)[*:2]; Ahx = NCCCCCC(=O)O

The test system of series [1] is Bone marrow cell. Kind of series: Adjuvanted-antitumor vaccine activity in C57BL/6 mouse bone marrow derived cells assessed as induction of IL-12 production at 10^-4 to 10^1 ug/ml incubated for 48 hrs by ELISA. The following applies: dose 0.0001-10 µg/ml. It is filed as functional, cell-based. In a few lines:
(§1)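 BMDCs from C57BL/6 bone marrow grown 6 days in 2-ME/10% FCS RPMI with GM-CSF-containing supernatant, about 60−70% CD11c⁺CD11b⁺. 10⁵ cells incubated at 37 °C for 48 h with increasing compound concentrations. IL-12p40 and IL-6 measured in supernatants by ELISA.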
Background: In an ELISA, binding on a coated surface is turned into a signal by an enzyme label.

Series [2] relates to Bone marrow cell. Kind of series: Adjuvanted-antitumor vaccine activity in C57BL/6 mouse bone marrow derived cells assessed as induction of IL-6 production at 10^-4 to 10^1 ug/ml incubated for 48 hrs by ELISA. The note with it: dose 0.0001-10 µg/ml. It is filed as functional, cell-based. In a few lines: as §1
For series [3], the species on record is Mus musculus. Kind of series: Immuno-adjuvant activity in C57BL/6 mouse assessed as antibody response to Tn3G7K by measuring serum IgG levels at 11 .7 nmol, ID at day 0 and day 21 and measured post second dose. It is filed as functional, organism-based. The following applies: time 21.0 day. The gist of the method: (§2)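 Female C57BL/6 mice, 6 weeks old, were immunized intradermally with 11.7 nmol on days 0 and 21, and sera were taken on day 28. IgG was measured by ELISA on plates coated at 1 μg/mL, with the biotinylated Tn peptide captured on streptavidin plates for 1 h at 37 °C. Serum dilution series were detected with anti-mouse IgG-HRP and OPD/H2O2, read at 492 nm. Titer is the log10 of the highest dilution giving twice the absorbance of naive serum at 1/100, reported as mean SD.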

The species named for series [4] is Mus musculus. The series is described as follows: Adjuvanted-antitumor vaccine activity in C57BL/6 mouse assessed as induction of OT2-T cell mediated IFNgamma production in lymph node at 1 ug/ml, ID incubated for 5 days by anti-IFNgamma staining based flow cytometry. It is filed as functional, organism-based. The note with it: dose 1.0 µg/ml, time 5.0 day. A general note: A flow cytometer gives signals particle by particle.

The species named for series [5] is Mus musculus. Kind of series: Immuno-adjuvant activity in C57BL/6 mouse assessed as antibody response to OVA peptide by measuring serum IgG levels at 11 .7 nmol, ID at day 0 and day 21 and measured post second dose. The note with it: time 21.0 day. It is filed as functional, organism-based.
The species named for series [6] is Mus musculus. Kind of series: Immuno-adjuvant activity in C57BL/6 mouse assessed as antibody response to (2R,8R,11S,14R,20R)-14-(2-amino-2-oxoethyl)-20-((2S,5R,8S,11R,14S,17R,20S,23R,26S)-5,14-bis((1H-imidazol-5-yl)methyl)-36-(4-(22-(4-((6-amino-2-(2-methoxyethoxy)-8-oxo-7H-purin-9(8H)-yl)methyl)phenyl)-3,7,11,15,22-pentaoxo-6-(3-((2S,3S,4S,5S,6R)-3,4,5-trihydroxy-6-(hydroxymethyl)tetrahydro-2H-pyran-2-yloxy)propyl)-10,14-bis(3-((2S,3S,4S,5S,6S)-3,4,5-trihydroxy-6-(hydroxymethyl)tetrahydro-2H-pyran-2-yloxy)propyl)-2,6,10,14,21-pentaazadocosyl)-1H-1,2,3-triazol-1-yl)-23-(3-amino-3-oxopropyl)-29-sec-butyl-26-(hydroxymethyl)-17-isopropyl-2,8,11,20-tetramethyl-4,7,10,13,16,19,22,25,28,31-decaoxo-3,6,9,12,15,18,21,24,27,30-decaazahexatriacontanamido)-17-sec-butyl-11-(2-carboxyethyl)-2-(3-guanidinopropyl)-8-methyl-4,7,10,13,16,19-hexaoxo-3,6,9,12,15,18-hexaazatricosane-1,23-dioic acid by measuring serum IgG levels at 11 .7 nmol, ID at day 0 and day 21 and measured post second dose. It is filed as functional, organism-based. In a few lines:
as §2

The species named for series [7] is Mus musculus. Kind of series: Adjuvanted-antitumor vaccine activity in C57BL/6 mouse assessed as induction of OT2-T cell mediated IFNgamma production in lymph node at 11.7 nmol, ID incubated for 5 days by anti-IFNgamma staining based flow cytometry. It is filed as functional, organism-based. The note with it: time 5.0 day. The gist of the method: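 Lymph node cells taken at day 5, 5 × 10⁵ per well, restimulated 2 h at 37 °C with 50 μg/mL OVA 323−339 plus GolgiPlug. Fixed, permeabilized, stained with anti-CD4, anti-CD3 and anti-IFNγ; flow cytometry.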

For series [8], the species on record is Mus musculus. Kind of series: Immuno-adjuvant activity in immunized-C57BL/6 mouse assessed as antibody recognition in sera against Tn3G7K at 11 .7 nmol, ID at day 1 and day 20 and measured post second dose on day 27. It is filed as functional, organism-based. The gist of the method: (§3)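 C57BL/6 mice, n = 3 per group, received 11.7 nmol intradermally on days 1 and 20, and sera were taken on day 27. ELISA plates were coated at 1 μg/mL with the peptoid or the biotinylated Tn3G7K, the latter on streptavidin plates for 1 h at 37 °C. Serially diluted sera were detected with anti-mouse IgG-HRP and OPD, read at 492 nm. Log10 titer is the dilution giving twice the absorbance of 1/100 naive serum.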

Series [9] is filed under the species Mus musculus. The series is described as follows: Adjuvanted-antitumor vaccine activity in C57BL/6 mouse assessed as induction of OT2-T cell mediated IL-5 production in splenocytes at 11.7 nmol, ID followed by stimulation with OVA(323 to 339) peptide incubated for 48 hrs by ELISA. It is filed as functional, organism-based. In a few lines: (§4)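 OT-II CD4⁺ T cells (2 × 10⁵) transferred into C57BL/6 mice (n = 3 per group), then 11.7 nmol per mouse given intradermally. Splenocytes harvested at day 5, cultured at 5 × 10⁵ per well with or without OVA 323−339 (1 μg/mL) at 37 °C for 48 h. IFN-γ and IL-5 measured in supernatants by ELISA.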

The species entered for series [10] is Mus musculus. The series is described as follows: Immuno-adjuvant activity in immunized-C57BL/6 mouse assessed as antibody recognition in sera against 22 at 11 .7 nmol, ID at day 1 and day 20 and measured post second dose on day 27. It is filed as functional, organism-based. In a few lines: as §3
The species named for series [11] is Mus musculus. The series is described as follows: Adjuvanted-antitumor vaccine activity in C57BL/6 mouse assessed as induction of OT2-T cell mediated IFNgamma production in splenocytes at 11.7 nmol, ID followed by stimulation with OVA(323 to 339) peptide after 48 hrs by ELISA. It is filed as functional, organism-based. In a few lines: as §4
In series [12] the test system is Bone marrow cell. Kind of series: Adjuvanted-antitumor vaccine activity in C57BL/6 mouse bone marrow derived cells assessed as induction of T cell activation at 10^-4 to 10^1 ug/ml incubated for 3 days in presence of mouse OT2-derived CD4+ T cell by ELISA. The note with it: dose 1.0 µg/ml, time 72.0 hrs.
Series [13] is filed under the species Mus musculus. The series is described as follows: Immuno-adjuvant activity in immunized-C57BL/6 mouse assessed as antibody recognition in sera against 21 at 11 .7 nmol, ID at day 1 and day 20 and measured post second dose on day 27. It is filed as functional, organism-based. In a few lines:
as §3

In series [14] the test system is Mus musculus. Kind of series: Adjuvanted-antitumor vaccine activity in C57BL/6 mouse assessed as fold increase in OT-2 T cells in spleen at 11.7 nmol, ID coadministered with OT2-derived CD4+ T cell after 5 days […]. It is filed as functional. The note with it: for fold change (FC): time 5 day. In a few lines:
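2 × 10⁵ OT-II CD4⁺ T cells (from OT-II Rag2 TCR-transgenic knockout mice) transferred into C57BL/6 mice (6−10 weeks, n = 3 per group), then intradermal immunization with 11.7 nmol per mouse. Spleen collected after 5 days; OT-II cells counted by flow cytometry with anti-CD4, anti-Vα2 and anti-Vβ5.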

Series [15] concerns CD4+ve Th. Kind of series: Cytotoxicity against OT2 mouse CD4-positive T cells xenografted in C57BL/6 mouse assessed as reduction in cell viability in splenocytes by flow cytometry analysis. It is filed as cell-based. The following applies: in vivo.

For `CC(=O)N[C@H]1[C@@H](OCCCNCCC(=O)N(CCCO[C@H]2O[C@H](CO)[C@H](O)[C@H](O)[C@H]2NC(C)=O)CCC(=O)N(CCCO[C@H]2O[C@H](CO)[C@H](O)[C@H](O)[C@H]2NC(C)=O)CCC(=O)OC(C)(C)C)O[C@H](CO)[C@H](O)[C@@H]1O`, the outcome in series [1] and in [2] was inactive.

Turning to `COCCOc1nc(N)c2[nH]c(=O)n(Cc3ccc(C(=O)NCCCCCC(=O)N(CCCO[C@H]4O[C@H](CO)[C@H](O)[C@H](O)[C@H]4NC(C)=O)CCC(=O)N(CCCO[C@H]4O[C@H](CO)[C@H](O)[C@H](O)[C@H]4NC(C)=O)CCC(=O)N(CCCO[C@H]4O[C@H](CO)[C@H](O)[C@H](O)[C@H]4NC(C)=O)CCC(=O)OC(C)(C)C)cc3)c2n1`, the result in series [3], in series [4] and in series [5] was inactive. Further, the result in series [1] and in [2] was Active.

As to `COCCOc1nc(N)c2[nH]c(=O)n(Cc3ccc(C(=O)O)cc3)c2n1`, the outcome in [1] and in series [2] was inactive.

In the case of `CC[C@H](C)[C@H](NC(=O)CCCCCn1cc(CNC(=O)CCN(CCCO[C@H]2O[C@H](CO)[C@H](O)[C@H](O)[C@H]2NC(C)=O)C(=O)CCN(CCCO[C@H]2O[C@H](CO)[C@H](O)[C@H](O)[C@H]2NC(C)=O)C(=O)CCN(CCCO[C@H]2O[C@H](CO)[C@H](O)[C@H](O)[C@H]2NC(C)=O)C(=O)CCCCCNC(=O)c2ccc(Cn3c(=O)[nH]c4c(N)nc(OCCOC)nc43)cc2)nn1)C(=O)N[C@@H](CO)C(=O)N[C@@H](CCC(N)=O)C(=O)N[C@@H](C)C(=O)N[C@H](C(=O)N[C@@H](Cc1cnc[nH]1)C(=O)N[C@@H](C)C(=O)N[C@@H](C)C(=O)N[C@@H](Cc1cnc[nH]1)C(=O)N[C@@H](C)C(=O)N[C@@H](CCC(=O)O)C(=O)N[C@H](C(=O)N[C@@H](CC(N)=O)C(=O)N[C@@H](CCC(=O)O)C(=O)N[C@@H](C)C(=O)NCC(=O)N[C@@H](CCCNC(=N)N)C(=O)O)[C@@H](C)CC)C(C)C` (HELM PEPTIDE1{[COCCOc1nc(N)c2[nH]c(=O)n(Cc3ccc(C(=O)NCCCCCC(=O)N(CCCO[C@H]4O[C@H](CO)[C@H](O)[C@H](O)[C@H]4NC(C)=O)CCC(=O)N(CCCO[C@H]4O[C@H](CO)[C@H](O)[C@H](O)[C@H]4NC(C)=O)CCC(=O)N(CCCO[C@H]4O[C@H](CO)[C@H](O)[C@H](O)[C@H]4NC(C)=O)CCC(=O)[*:2])cc3)c2n1].[O=C(CCCCCn1cc(CN[*:1])nn1)[*:2]].I.S.Q.A.V.H.A.A.H.A.E.I.N.E.A.G.R}$$$$V2.0), the result in series [3], in [8], in series [9] and in [5] was inactive. Besides, the outcome in series [6], in [7], in series [1], in series [10], in [11] and in series [12] was Active. In addition, the result in [13] and in series [2] was Active. In [14], the “fold change (FC)” value is reported as 30.

With `CC[C@H](C)[C@H](NC(=O)CCCCCn1cc(CNC(=O)CCN(CCCO[C@H]2O[C@H](CO)[C@@H](O)[C@H](O)[C@@H]2O)C(=O)CCN(CCCO[C@H]2O[C@H](CO)[C@@H](O)[C@H](O)[C@@H]2O)C(=O)CCN(CCCO[C@H]2O[C@H](CO)[C@@H](O)[C@H](O)[C@@H]2O)C(=O)CCCCCNC(=O)c2ccc(Cn3c(=O)[nH]c4c(N)nc(OCCOC)nc43)cc2)nn1)C(=O)N[C@@H](CO)C(=O)N[C@@H](CCC(N)=O)C(=O)N[C@@H](C)C(=O)N[C@H](C(=O)N[C@@H](Cc1cnc[nH]1)C(=O)N[C@@H](C)C(=O)N[C@@H](C)C(=O)N[C@@H](Cc1cnc[nH]1)C(=O)N[C@@H](C)C(=O)N[C@@H](CCC(=O)O)C(=O)N[C@H](C(=O)N[C@@H](CC(N)=O)C(=O)N[C@@H](CCC(=O)O)C(=O)N[C@@H](C)C(=O)NCC(=O)N[C@@H](CCCNC(=N)N)C(=O)O)[C@@H](C)CC)C(C)C` ({X3-Ahx}-[X4][X4][X4][X2]ISQAVHAAHAEINEAGR-OH), the result in [7], in series [1], in series [10], in series [11], in series [12] and in [13] was Active. Further, in series [2], the outcome was Active. Also, the result in series [8] and in [9] was inactive. For the same molecule, the “fold change (FC)” value in [14] is reported as 30.

Take `CC[C@H](C)[C@H](N)C(=O)N[C@@H](CO)C(=O)N[C@@H](CCC(N)=O)C(=O)N[C@@H](C)C(=O)N[C@H](C(=O)N[C@@H](Cc1cnc[nH]1)C(=O)N[C@@H](C)C(=O)N[C@@H](C)C(=O)N[C@@H](Cc1cnc[nH]1)C(=O)N[C@@H](C)C(=O)N[C@@H](CCC(=O)O)C(=O)N[C@H](C(=O)N[C@@H](CC(N)=O)C(=O)N[C@@H](CCC(=O)O)C(=O)N[C@@H](C)C(=O)NCC(=O)N[C@@H](CCCNC(=N)N)C(=O)O)[C@@H](C)CC)C(C)C` [ovalbumin peptide] (H-ISQAVHAAHAEINEAGR-OH): the result in series [4] and in series [14] (time 5.0 day) was inactive. Moreover, the Activity result in series [15] is on record as “Non-Toxic”.
